From ChEMBL document CHEMBL1140161, “Structure-activity relationships in 1,4-benzodioxan-related compounds. 9. From 1,4-benzodioxane to 1,4-dioxane ring as a promising template of novel alpha1D-adrenoreceptor antagonists, 5-HT1A full agonists, and cytotoxic agents” (J Med Chem, 2008) come the findings set out here.

Broadly, the GI50 is the concentration giving 50% growth inhibition. Broadly, the TGI is the concentration at which net growth stops. Usually Ki stands for the dissociation constant of the complex between target and ligand, obtained from inhibition or displacement. As a reminder, the pKb is the negative decadic logarithm of the Kb, by convention in mol/L.

Molecules are shown by their SMILES.

In one assay the test system is PC-3. Kind of assay: Cytotoxicity against human PC3 cells after 48 hrs by SRB assay. It counts as functional. The following applies: PC-3, 48 h; for CC50: read-out: LC50 (the source's name). The procedure, abridged:
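PC-3 human prostate cancer cells. Growth measured by sulforhodamine B staining following the NCI protocol. […] Values are means of quadruplicate determinations ± standard error (n = 5).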
A general note: The SRB assay estimates cell density from bound dye.

For assay [1], the target named is T1, 5-hydroxytryptamine receptor 1A (Homo sapiens) (UniProt P08908).
T1 sequence (whole entry): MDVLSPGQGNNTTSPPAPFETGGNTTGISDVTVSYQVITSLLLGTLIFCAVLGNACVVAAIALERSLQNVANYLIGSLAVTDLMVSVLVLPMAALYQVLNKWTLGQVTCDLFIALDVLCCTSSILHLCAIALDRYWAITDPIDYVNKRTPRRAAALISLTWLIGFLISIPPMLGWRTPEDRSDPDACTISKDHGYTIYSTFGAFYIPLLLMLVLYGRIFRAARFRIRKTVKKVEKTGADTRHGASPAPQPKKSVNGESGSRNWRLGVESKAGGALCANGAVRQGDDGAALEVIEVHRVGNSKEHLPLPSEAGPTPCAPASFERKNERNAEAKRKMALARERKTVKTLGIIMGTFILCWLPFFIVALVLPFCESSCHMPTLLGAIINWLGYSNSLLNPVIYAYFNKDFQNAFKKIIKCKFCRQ
Kind of assay: Agonist activity at human cloned 5HT1A receptor expressed in human HeLa cell membrane assessed as stimulation of [35S]GTPgammaS binding. Type of assay: functional, cell membranes. The gist of the method:
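Membranes from HeLa cells expressing cloned human 5-HT1A receptor; agonist-stimulated [35S]GTPγS binding measured. pD2 is the negative log of the agonist concentration giving 50% of maximal [35S]GTPγS binding stimulation; values from two to three experiments.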

Assay [2] has as its target T1, 5-hydroxytryptamine receptor 1A (Homo sapiens). Kind of assay: Agonist activity at human cloned 5HT1A receptor expressed in HeLa cell membrane assessed as stimulation of [35S]GTPgammaS binding relative to 5-hydroxytryptamine. It counts as functional, cell membranes. The gist of the method: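 Activation measured as [35S]GTPγS binding in membranes from HeLa cells expressing cloned human 5-HT1A receptor. pD2 is the negative log of agonist concentration giving 50% of maximal stimulation, from two to three experiments agreeing within 20%. Efficacy is given relative to 5-HT.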
On the technique in general: GTPγS is a poorly hydrolysed GTP analogue; its binding reports G protein activation.

For assay [3], the target named is T2, Alpha-1B adrenergic receptor (Homo sapiens, UniProt P35368).
T2 sequence (P35368 whole entry): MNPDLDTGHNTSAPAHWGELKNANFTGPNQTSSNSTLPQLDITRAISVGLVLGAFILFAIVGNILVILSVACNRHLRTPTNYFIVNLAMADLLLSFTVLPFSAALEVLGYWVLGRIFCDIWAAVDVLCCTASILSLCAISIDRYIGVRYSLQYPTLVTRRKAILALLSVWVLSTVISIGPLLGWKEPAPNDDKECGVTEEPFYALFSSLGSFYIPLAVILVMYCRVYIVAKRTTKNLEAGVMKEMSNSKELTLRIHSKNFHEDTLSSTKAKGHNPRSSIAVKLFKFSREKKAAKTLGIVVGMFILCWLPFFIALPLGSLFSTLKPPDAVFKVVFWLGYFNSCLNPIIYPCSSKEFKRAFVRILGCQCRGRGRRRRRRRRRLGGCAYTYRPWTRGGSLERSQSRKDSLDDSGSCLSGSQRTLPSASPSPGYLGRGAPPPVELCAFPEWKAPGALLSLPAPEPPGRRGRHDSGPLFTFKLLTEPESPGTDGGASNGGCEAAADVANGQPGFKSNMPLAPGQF
Kind of assay: Displacement of [3H]prazosin from human cloned Alpha-1B adrenoceptor expressed in CHO cells. It counts as cell-based. The procedure, abridged: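 [3H]prazosin binding to cloned human α1-adrenoceptor subtypes expressed in CHO cell membranes. Affinity reported as pKi for each subtype.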
(In general: In a radioligand displacement assay an active substance lowers the binding of a labelled ligand.)

Assay [4] addresses T3, Alpha-1D adrenergic receptor (Rattus norvegicus) (UniProt P23944).
T3 sequence (whole entry): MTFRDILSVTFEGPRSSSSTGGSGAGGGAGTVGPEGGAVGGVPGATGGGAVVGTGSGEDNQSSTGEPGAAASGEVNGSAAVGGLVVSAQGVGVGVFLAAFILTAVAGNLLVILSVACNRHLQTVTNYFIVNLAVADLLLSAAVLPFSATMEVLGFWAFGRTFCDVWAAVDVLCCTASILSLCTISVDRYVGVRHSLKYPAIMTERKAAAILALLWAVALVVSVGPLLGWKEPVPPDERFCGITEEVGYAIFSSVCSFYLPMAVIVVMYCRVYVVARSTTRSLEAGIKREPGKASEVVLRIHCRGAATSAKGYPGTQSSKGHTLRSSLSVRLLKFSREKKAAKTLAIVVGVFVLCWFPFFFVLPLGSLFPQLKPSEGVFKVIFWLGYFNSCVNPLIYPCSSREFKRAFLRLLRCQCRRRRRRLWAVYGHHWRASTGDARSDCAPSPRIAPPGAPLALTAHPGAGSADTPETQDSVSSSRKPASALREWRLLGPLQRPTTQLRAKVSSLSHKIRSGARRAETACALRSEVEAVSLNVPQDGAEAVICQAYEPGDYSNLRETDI
In words: Antagonist activity at Alpha-1D adrenoceptor in Wistar rat thoracic aorta assessed as inhibition of (-)-noradrenaline-induced contraction after 30 mins. It counts as functional, tissue-based.

Assay [5] addresses T4, Alpha-1B adrenergic receptor (Rattus norvegicus) (UniProt P15823).
T4 sequence (whole entry): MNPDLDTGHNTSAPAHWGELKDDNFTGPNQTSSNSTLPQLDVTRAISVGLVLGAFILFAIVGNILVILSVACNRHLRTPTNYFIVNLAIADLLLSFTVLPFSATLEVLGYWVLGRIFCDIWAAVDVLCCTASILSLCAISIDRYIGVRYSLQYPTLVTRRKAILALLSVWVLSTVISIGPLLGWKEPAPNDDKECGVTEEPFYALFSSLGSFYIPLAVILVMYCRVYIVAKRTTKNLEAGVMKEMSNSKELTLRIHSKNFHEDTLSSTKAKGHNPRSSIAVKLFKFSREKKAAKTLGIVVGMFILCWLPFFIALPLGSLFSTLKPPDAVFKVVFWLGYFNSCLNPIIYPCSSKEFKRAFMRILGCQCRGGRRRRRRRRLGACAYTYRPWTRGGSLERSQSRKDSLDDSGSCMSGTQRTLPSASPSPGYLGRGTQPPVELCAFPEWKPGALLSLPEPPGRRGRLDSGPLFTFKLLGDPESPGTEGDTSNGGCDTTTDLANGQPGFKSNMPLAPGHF
Kind of assay: Antagonist activity at alpha1B adrenoceptor in Wistar rat spleen assessed as inhibition of (-)-phenylephrine-induced contraction after 30 mins. Type of assay: functional, tissue-based.

The target in assay [6] is T5, Alpha-1A adrenergic receptor (Rattus norvegicus) (UniProt P43140).
T5 sequence (whole entry): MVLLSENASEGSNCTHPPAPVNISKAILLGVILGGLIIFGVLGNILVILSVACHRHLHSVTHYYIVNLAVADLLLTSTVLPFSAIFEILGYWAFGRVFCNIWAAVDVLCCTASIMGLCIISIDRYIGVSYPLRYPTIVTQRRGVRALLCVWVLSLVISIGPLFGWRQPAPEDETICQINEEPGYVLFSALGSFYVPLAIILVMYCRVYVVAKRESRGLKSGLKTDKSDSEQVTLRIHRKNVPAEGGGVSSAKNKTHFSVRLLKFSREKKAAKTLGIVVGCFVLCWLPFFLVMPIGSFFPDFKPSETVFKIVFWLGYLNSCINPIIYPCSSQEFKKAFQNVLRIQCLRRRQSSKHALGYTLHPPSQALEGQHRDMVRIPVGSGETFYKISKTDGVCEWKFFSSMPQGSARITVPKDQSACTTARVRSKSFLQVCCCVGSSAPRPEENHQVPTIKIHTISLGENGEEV
Kind of assay: Antagonist activity at alpha1A adrenoceptor in Wistar rat prostatic vas deferens assessed as inhibition of (-)-noradrenaline-induced contraction after 30 mins. Type of assay: functional, tissue-based.

In the case of `COc1cc2nc(N3CCN(C(=O)C4COc5ccccc5O4)CC3)nc(N)c2cc1OC` (configuration not stated) [DOXAZOSIN], in the assay on PC-3, it took 26.9 µM to inhibit growth by half (GI50), the TGI came to 49 µM and the CC50 amounted to 75.8 µM.
Turning to `NCCc1c[nH]c2ccc(C(N)=O)cc12`, in assay [1], the pD2 turned out to be 8.45. Besides, in assay [2], the %max came out at 96.
Take `CCCN(CCC)C1CCc2cccc(O)c2C1` (configuration not stated) [8-OH-DPAT]: in assay [3], the Ki is above 1 µM. The %max in assay [2] was 100.
As to `COc1cccc(OC)c1OCCNCC1COc2ccccc2O1` (configuration not stated), the pKb in assay [4] amounted to 8.8. Besides, in the assay with PC-3, the GI50 came out at 64.6 µM, the TGI turned out to be 199 µM and the CC50 was above 200 µM. For the same molecule, in assay [5], the pKb worked out at 8.16. In addition, in assay [6], the pKb was 9.51.
As for `NCCc1c[nH]c2ccc(O)cc12`, the pD2 in assay [1] stood at 7.3.
In the case of `COc1ccccc1N1CCN(CCN2C(=O)CC3(CCCC3)CC2=O)CC1`, the pD2 in assay [1] turned out to be 9.27. In addition, the pKb in assay [5] was found to be 7.48. The %max in assay [2] amounted to 26.
